From ChEMBL document CHEMBL1142774, “Substituted tetraazaacenaphthylenes as potent CRF1 receptor antagonists for the treatment of depression and anxiety” (Bioorg Med Chem Lett, 2005)

Key:
[1] = Displacement of [125I]o-CRF from recombinant human CRF receptors expressed in Chinese Hamster Ovary (CHO) cell membranes
[2] = Brain/Plasma ratio level at 1 hr after a intravenous dose 0.5 mg/kg in rats; format: ADME, organism-based; parameters: dose 0.5 mg/kg, route intravenous; details: rat, read-out: Penetration
Summary of the method: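 Hans–Wistar rats were given a single 0.5 mg/kg intravenous dose. Brain and plasma levels were measured at 1 h post-dose, and the brain/plasma ratio was taken from these levels.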

[3] = Oral bioavailability in rat at 1 hr (dose 0.5 mg/kg i.v.); format: ADME, organism-based; details: in vivo, 1 mg/kg
Summary of the method: (§1)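 The pharmacokinetic study used Hans–Wistar rats. Each compound was given by the oral route at 1 mg/kg and by the intravenous route at 0.5 mg/kg. Plasma clearance and oral bioavailability were derived from these two administrations.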

[4] = Plasma clearance at 1 hr after a intravenous dose 0.5 mg/kg in rats; format: ADME, organism-based; parameters: dose 0.5 mg/kg, route intravenous; details: rat; summary of the method: as §1

| SMILES | Log IC50 [1] | Kp at 1 h [2] | bioavailability [3] [%] | clearance [4] [mL/min/kg] |
| --- | --- | --- | --- | --- |
| CCC(CC)N1CC2CCN(c3ccc(Cl)cc3Cl)c3nc(C)nc1c32 (stereo unspecified) | -7.16 | – | – | – |
| Cc1nc2c3c(n1)N(c1ccc(Cl)cc1Cl)CC3CCN2CC1CC1 (stereo unspecified) | -5.35 | – | – | – |
| CCCC(CCC)n1cc2c3c(nc(C)nc31)N(c1ccc(C(F)(F)F)cc1C(F)(F)F)CC2 | -7.85 | 1.3 | 33 | 10 |
| CCC(CC)n1cc2c3c(nc(C)nc31)N(c1ccc(C#N)cc1Cl)CC2 | -7.21 | – | – | – |
| CCC(CC)n1cc2c3c(nc(C)nc31)N(c1ccc(C(F)(F)F)cc1C(F)(F)F)CC2 | -7.58 | – | – | – |
| CCCC(CCC)N1CCC2CN(c3ccc(Cl)cc3Cl)c3nc(C)nc1c32 (stereo unspecified) | -7.52 | 1.8 | 31 | 31 |
| CCCC(CCC)n1cc2c3c(nc(C)nc31)N(c1ccc(C#N)cc1C)CC2 | -7.35 | – | – | – |
| CCC(CC)N1CCC2CN(c3ccc(Cl)cc3Cl)c3nc(C)nc1c32 (stereo unspecified) | -6.74 | – | – | – |
| COCC(COC)N1CC2CCN(c3ccc(Cl)cc3Cl)c3nc(C)nc1c32 (stereo unspecified) | -5.9 | – | – | – |
| CCC(CC)n1cc2c3c(nc(C)nc31)N(c1ccc(C#N)cc1C)CC2 | -7.57 | – | – | – |
| CCCC(CCC)N1CCC2CN(c3ccc(C(F)(F)F)cc3C(F)(F)F)c3nc(C)nc1c32 (stereo unspecified) | -7.39 | – | – | – |
| COCC(COC)Nc1nc(C)nc2c(-c3ccc(Cl)cc3Cl)c(C)nn12 | -7.42 | – | – | – |
| CCCC(CCC)N1CC2CCN(c3ccc(Cl)cc3Cl)c3nc(C)nc1c32 (stereo in doubt; 2ac) | -7.65 | 2 | 14 | 32 |
| CCCC(CCC)N1CC2CCN(c3ccc(C(F)(F)F)cc3C(F)(F)F)c3nc(C)nc1c32 (stereo in doubt; 2ad) | -7.44 | 1.1 | 36 | 15 |
| CCCC(CCC)N1CC2CCN(c3ccc(Cl)cc3Cl)c3nc(C)nc1c32 (stereo in doubt; 2ae) | -7.96 | – | – | – |
| CCCC(CCC)N1CC2CCN(c3ccc(Cl)cc3Cl)c3nc(C)nc1c32 (stereo in doubt; 2af) | -7.89 | – | – | – |
| CCCC(CCC)N1CC2CCN(c3ccc(C(F)(F)F)cc3C(F)(F)F)c3nc(C)nc1c32 (stereo in doubt; 2ag) | -7.55 | – | – | – |
| CCCC(CCC)N1CC2CCN(c3ccc(C(F)(F)F)cc3C(F)(F)F)c3nc(C)nc1c32 (stereo in doubt; 2ah) | -7.84 | – | – | – |
| CCCCN(CC)c1nc(C)nc2c1c(C)cn2-c1c(C)cc(C)cc1C [CP-154526] | -7.76 | – | – | – |
